Source: ChEMBL document CHEMBL1154352, “Toll-like receptor 7 selective synthetic oligoribonucleotide agonists: synthesis and structure-activity relationship studies” (J Med Chem, 2009)
Activity calls are given as the source filed them. The rule behind the calls is not given here.

Legend:
[1] = target: T1, Toll-like receptor 9 (Mus musculus) (UniProt Q9EQU3); assay: Activation of mouse TLR9 expressed in HEK293 assessed as induction of NF-kappaB activity reporter gene assay; type: cell-based
T1 sequence (whole entry): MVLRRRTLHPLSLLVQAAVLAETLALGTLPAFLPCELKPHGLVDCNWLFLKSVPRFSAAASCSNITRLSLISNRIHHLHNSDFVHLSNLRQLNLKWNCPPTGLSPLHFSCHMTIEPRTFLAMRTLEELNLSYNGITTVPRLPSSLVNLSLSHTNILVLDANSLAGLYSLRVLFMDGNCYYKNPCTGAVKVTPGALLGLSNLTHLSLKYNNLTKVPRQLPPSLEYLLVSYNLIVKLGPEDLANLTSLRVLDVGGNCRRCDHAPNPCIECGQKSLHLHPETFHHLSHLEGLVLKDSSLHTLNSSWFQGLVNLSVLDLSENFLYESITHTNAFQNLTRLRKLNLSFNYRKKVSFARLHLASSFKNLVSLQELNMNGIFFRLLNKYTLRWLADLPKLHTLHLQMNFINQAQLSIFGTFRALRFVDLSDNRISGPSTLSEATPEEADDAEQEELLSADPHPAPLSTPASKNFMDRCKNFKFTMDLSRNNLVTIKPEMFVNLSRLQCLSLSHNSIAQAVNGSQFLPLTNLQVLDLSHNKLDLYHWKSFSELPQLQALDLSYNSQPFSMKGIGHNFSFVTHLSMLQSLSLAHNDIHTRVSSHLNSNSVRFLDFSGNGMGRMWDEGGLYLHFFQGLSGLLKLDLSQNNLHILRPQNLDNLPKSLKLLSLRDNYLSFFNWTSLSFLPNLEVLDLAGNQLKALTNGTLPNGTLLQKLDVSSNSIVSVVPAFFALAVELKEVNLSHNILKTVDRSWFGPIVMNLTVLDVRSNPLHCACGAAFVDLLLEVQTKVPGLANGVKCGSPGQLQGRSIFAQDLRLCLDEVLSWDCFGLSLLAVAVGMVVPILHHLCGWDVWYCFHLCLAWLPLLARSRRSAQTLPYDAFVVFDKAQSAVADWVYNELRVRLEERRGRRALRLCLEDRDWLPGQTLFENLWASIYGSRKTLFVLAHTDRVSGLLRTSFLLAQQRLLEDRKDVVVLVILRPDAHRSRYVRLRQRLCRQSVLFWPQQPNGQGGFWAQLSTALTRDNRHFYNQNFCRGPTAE

Splenocyte [2] = assay: Immunomodulatory activity in C57BL/6 mouse splenocytes bearing TLR7 receptor assessed as IL6 release at 100 ug/ml after 24 hrs by ELISA; type: functional, cell-based
Method in brief: (§1)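 C57BL/6 splenocytes in RPMI 1640 with 10% FBS, penicillin/streptomycin, 2 mM L-glutamine, plated at 5 × 10^6 cells/mL; compounds in PBS added, 37 °C for 24 h. Supernatant IL-12 and IL-6 by ELISA; representative of three independent experiments.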

Splenocyte [3] = assay: Immunomodulatory activity in C57BL/6 mouse splenocytes bearing TLR7 receptor assessed as IL12 release at 100 ug/ml after 24 hrs by ELISA; type: functional, cell-based; method in brief: as §1
[4] = target: T2, Toll-like receptor 7 (Homo sapiens) (UniProt Q9NYK1); assay: Activation of human TLR7 expressed in HEK293XL assessed as fold induction of NF-kappaB activity at 50 ug/ml after 18 hrs by reporter gene assay relative to control
T2 sequence (whole entry): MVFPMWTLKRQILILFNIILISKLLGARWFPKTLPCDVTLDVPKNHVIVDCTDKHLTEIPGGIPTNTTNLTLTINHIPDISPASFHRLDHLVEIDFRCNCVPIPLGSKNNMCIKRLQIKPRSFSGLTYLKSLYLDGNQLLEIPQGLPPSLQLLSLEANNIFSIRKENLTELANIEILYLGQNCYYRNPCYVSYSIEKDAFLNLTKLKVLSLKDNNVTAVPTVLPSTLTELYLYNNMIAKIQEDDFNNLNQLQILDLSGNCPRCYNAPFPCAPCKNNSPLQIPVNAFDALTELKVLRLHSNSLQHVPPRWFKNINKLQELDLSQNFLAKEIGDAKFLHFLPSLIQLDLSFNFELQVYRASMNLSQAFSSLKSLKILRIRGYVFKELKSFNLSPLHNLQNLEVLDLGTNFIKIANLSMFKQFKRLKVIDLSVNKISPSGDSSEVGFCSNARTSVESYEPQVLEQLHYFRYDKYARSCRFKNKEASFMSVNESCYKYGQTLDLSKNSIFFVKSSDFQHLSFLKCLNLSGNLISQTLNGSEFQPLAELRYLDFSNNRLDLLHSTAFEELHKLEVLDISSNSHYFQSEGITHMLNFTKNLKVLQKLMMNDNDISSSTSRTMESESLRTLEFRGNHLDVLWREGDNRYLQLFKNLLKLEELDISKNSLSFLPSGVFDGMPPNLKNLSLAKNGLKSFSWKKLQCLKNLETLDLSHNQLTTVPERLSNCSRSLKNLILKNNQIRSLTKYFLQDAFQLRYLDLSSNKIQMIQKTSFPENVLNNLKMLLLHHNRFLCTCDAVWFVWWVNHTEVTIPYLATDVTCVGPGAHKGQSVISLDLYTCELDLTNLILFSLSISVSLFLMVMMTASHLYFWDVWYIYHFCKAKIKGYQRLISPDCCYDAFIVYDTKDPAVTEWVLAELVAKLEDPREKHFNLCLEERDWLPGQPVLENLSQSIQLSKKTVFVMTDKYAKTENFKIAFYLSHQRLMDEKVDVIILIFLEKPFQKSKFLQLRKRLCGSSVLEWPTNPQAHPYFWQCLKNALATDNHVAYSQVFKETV
Method in brief: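 HEK293 cells stably expressing human TLR7 or TLR8, transiently transfected with SEAP reporter plasmid; medium replaced, SIMRA compounds added, 18 h incubation. Supernatant SEAP measured by QuantiBlue; expressed as fold increase in NF-κB activity over PBS control. Tabulated data at 50 μg/mL, representative of three independent experiments.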

Homo sapiens = species: Homo sapiens; assay: Ratio of human TLR7 activity to human TLR8 activity
Method in brief: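 TLR7/TLR8 ratio computed from fold NF-κB (SEAP reporter) activation in HEK293 cells stably expressing human TLR7 versus TLR8, compounds at 50 μg/mL, 18 h exposure; representative of three independent experiments.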

Nc1ccn([C@@H]2O[C@H](COP(=O)(S)O[C@H]3[C@@H](O)[C@H](n4cnc5c(N)ncnc54)O[C@@H]3CO)[C@@H](OP(=O)(S)OC[C@H]3O[C@@H](n4ccc(=O)[nH]c4=O)[C@H](O)[C@@H]3OP(=O)(S)OC[C@H]3O[C@@H](n4ccc(=O)[nH]c4=O)[C@H](O)[C@@H]3OP(=O)(S)OC[C@H]3O[C@@H](n4ccc5c(=O)[nH]c(N)nc54)[C@H](O)[C@@H]3OP(=O)(S)OC[C@H]3O[C@@H](n4cnc5c(N)ncnc54)[C@H](O)[C@@H]3OP(=O)(S)OC[C@H]3O[C@@H](n4cnc5c(N)ncnc54)[C@H](O)[C@@H]3OP(=O)(S)OC[C@H]3O[C@@H](n4ccc(N)nc4=O)[C@H](O)[C@@H]3OP(=O)(S)OC[C@H]3O[C@@H](n4ccc(=O)[nH]c4=O)[C@H](O)[C@@H]3OP(=O)(S)OC[C@H]3O[C@@H](n4ccc(=O)[nH]c4=O)[C@H](O)[C@@H]3OP(=O)(S)OC[C@H]3O[C@@H](n4ccc5c(=O)[nH]c(N)nc54)[C@H](O)[C@@H]3OP(=O)(S)OCC(O)COP(=O)(S)O[C@H]3[C@@H](O)[C@H](n4ccc5c(=O)[nH]c(N)nc54)O[C@@H]3COP(=O)(S)O[C@H]3[C@@H](O)[C@H](n4ccc(=O)[nH]c4=O)O[C@@H]3COP(=O)(S)O[C@H]3[C@@H](O)[C@H](n4ccc(=O)[nH]c4=O)O[C@@H]3COP(=O)(S)O[C@H]3[C@@H](O)[C@H](n4ccc(N)nc4=O)O[C@@H]3COP(=O)(S)O[C@H]3[C@@H](O)[C@H](n4cnc5c(N)ncnc54)O[C@@H]3COP(=O)(S)O[C@H]3[C@@H](O)[C@H](n4cnc5c(N)ncnc54)O[C@@H]3COP(=O)(S)O[C@H]3[C@@H](O)[C@H](n4ccc5c(=O)[nH]c(N)nc54)O[C@@H]3COP(=O)(S)O[C@H]3[C@@H](O)[C@H](n4ccc(=O)[nH]c4=O)O[C@@H]3COP(=O)(S)O[C@H]3[C@@H](O)[C@H](n4ccc(=O)[nH]c4=O)O[C@@H]3COP(=O)(S)O[C@H]3[C@@H](O)[C@H](n4ccc(N)nc4=O)O[C@@H]3COP(=O)(S)O[C@H]3[C@@H](O)[C@H](n4cnc5c(N)ncnc54)O[C@@H]3CO)[C@H]2O)c(=O)n1 (stereo not given in full)
Activity [1]: inactive
Activity (Splenocyte [2]): Active
Activity (Splenocyte [3]): Active
fold change (FC) [4]: 14.7
Ratio (Homo sapiens): 3

Nc1ccn([C@@H]2O[C@H](COP(=O)(S)O[C@H]3[C@@H](O)[C@H](n4cnc5c(N)ncnc54)O[C@@H]3COP(=O)(S)O[C@H]3[C@@H](O)[C@H](n4ccc5c(=O)[nH]c(N)nc54)O[C@@H]3COP(=O)(S)O[C@H]3[C@@H](O)[C@H](n4ccc(=O)[nH]c4=O)O[C@@H]3CO)[C@@H](OP(=O)(S)OC[C@H]3O[C@@H](n4ccc5c(=O)[nH]c(N)nc54)[C@H](O)[C@@H]3OP(=O)(S)OC[C@H]3O[C@@H](n4cnc5c(N)ncnc54)[C@H](O)[C@@H]3OC[C@H]3O[C@@H](n4ccc(=O)[nH]c4=O)[C@H](O)[C@@H]3OP(=O)(S)ON[C@H]3O[C@@H](n4ccc5c(=O)[nH]c(N)nc54)[C@H](O)[C@@H]3OP(=O)(S)OC[C@H]3O[C@@H](n4cnc5c(N)ncnc54)[C@H](O)[C@@H]3OP(=O)(S)OC[C@H]3O[C@@H](n4ccc(=O)[nH]c4=O)[C@H](O)[C@@H]3OP(=O)(S)OC[C@H]3O[C@@H](n4ccc(=O)[nH]c4=O)[C@H](O)[C@@H]3OP(=O)(S)OCC(O)COP(=O)(S)O[C@H]3[C@@H](O)[C@H](n4ccc(=O)[nH]c4=O)O[C@@H]3COP(=O)(S)O[C@H]3[C@@H](O)[C@H](n4ccc(=O)[nH]c4=O)O[C@@H]3COP(=O)(S)O[C@H]3[C@@H](O)[C@H](n4cnc5c(N)ncnc54)O[C@@H]3COP(=O)(S)O[C@H]3[C@@H](O)[C@H](n4ccc5c(=O)[nH]c(N)nc54)O[C@@H]3NOP(=O)(S)O[C@H]3[C@@H](O)[C@H](n4ccc(=O)[nH]c4=O)O[C@@H]3CO[C@H]3[C@@H](O)[C@H](n4cnc5c(N)ncnc54)O[C@@H]3COP(=O)(S)O[C@H]3[C@@H](O)[C@H](n4ccc5c(=O)[nH]c(N)nc54)O[C@@H]3COP(=O)(S)O[C@H]3[C@@H](O)[C@H](n4ccc(N)nc4=O)O[C@@H]3COP(=O)(S)O[C@H]3[C@@H](O)[C@H](n4cnc5c(N)ncnc54)O[C@@H]3COP(=O)(S)O[C@H]3[C@@H](O)[C@H](n4ccc5c(=O)[nH]c(N)nc54)O[C@@H]3COP(=O)(S)O[C@H]3[C@@H](O)[C@H](n4ccc(=O)[nH]c4=O)O[C@@H]3CO)[C@H]2O)c(=O)n1 (stereo not given in full)
Activity [1]: inactive
Activity (Splenocyte [2]): Active
Activity (Splenocyte [3]): Active
fold change (FC) [4]: 18.4
Ratio (Homo sapiens): 4
